Data set [1] concerns Staphylococcus aureus. Description: Antimicrobial activity against vancomycin-susceptible-, methicillin-resistant Staphylococcus aureus 1130 assessed as post-antibiotic effect at 10 times MIC pre-exposed to Telavancin for 1 hr by plate counting method. In kind it is functional. Put shortly:
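Direct colony suspensions (~5 × 10^6 CFU/ml) were exposed to 10× MIC for 1 h at 35°C with shaking in Mueller-Hinton broth, then diluted 1:1,000 to remove drug. Viable plate counts were taken before exposure, at 0 h, then every 2 h until turbidity reached McFarland 1. PAE = T − C, the time for counts to rise 1 log10 versus the unexposed control. Two separate experiments were run.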

Data set [2] has as its system Staphylococcus aureus. Description: Antimicrobial activity against vancomycin-intermediate-, methicillin-resistant Staphylococcus aureus 770 assessed as time required to induce sub-MIC effect at 0.2 times MIC […] by plate counting method. In kind it is functional. Put shortly:
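SME, viable plate count method: no prior drug exposure. About 5 × 10^6 CFU/ml in Mueller-Hinton broth at 35°C received 0.2, 0.3 or 0.4× MIC, alongside a drug-free tube. Counts were taken at the start, then every 2 h until McFarland no. 1 turbidity, as log10 CFU/ml against time. Two separate experiments, each with a new inoculum.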

Data set [3] deals with Staphylococcus aureus. In words: Antimicrobial activity against vancomycin-resistant-, methicillin-resistant Staphylococcus aureus 510 assessed as time required to induce post antibiotic sub-MIC effect at 0.3 times MIC […] by plate counting method. In kind it is functional. Put shortly:
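After 1 h preexposure to 10× MIC at 35°C and 1:1,000 dilution, cultures were split, and drug was re-added to final 0.2, 0.3 or 0.4× MIC, with a drug-free tube. Viable counts were taken every 2 h until McFarland 1 turbidity. Duration was derived from log10 CFU/ml versus time curves. Two experiments were run, each with a new inoculum.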

The test system of a further data set is Streptococcus agalactiae. In words: Antimicrobial activity against Streptococcus agalactiae HMC 5 assessed as time required to induce sub-MIC effect at 0.4 times MIC exposed for 2 hrs by plate counting method. In kind it is functional. Put shortly: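 Unexposed Mueller-Hinton broth cultures (about 5 × 10^6 CFU/ml, 35°C) were handled as in the PA-SME set but without the 10× MIC pre-exposure. They were diluted 1:1,000, then given telavancin at final 0.2, 0.3 or 0.4× MIC, with a drug-free control. Viable counts were taken every 2 h until McFarland no. 1 turbidity. Effect duration comes from log10 CFU/ml-time plots; two separate experiments with new inocula.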

A short description of data set [4]: Elimination half life in healthy human at 5 mg/kg, iv. In kind it is ADME, organism-based. Further details: dose 5 mg/kg, route intravenous. The conditions noted are these: in vivo, read-out: beta t1/2.

`CCCCCCCCCCNCCN[C@@]1(C)C[C@H](O[C@H]2[C@H](Oc3c4cc5cc3Oc3ccc(cc3Cl)[C@@H](O)[C@@H](NC(=O)[C@@H](CC(C)C)NC)C(=O)N[C@@H](CC(N)=O)C(=O)N[C@H]5C(=O)N[C@H]3C(=O)N[C@H](C(=O)N[C@H](C(=O)O)c5cc(O)c(CNCP(=O)(O)O)c(O)c5-c5cc3ccc5O)[C@H](O)c3ccc(c(Cl)c3)O4)O[C@H](CO)[C@@H](O)[C@@H]2O)O[C@@H](C)[C@H]1O` [TELAVANCIN]: the PAE was 1.4 h in the data set on Staphylococcus aureus [1], 0.7 h in the data set with Staphylococcus aureus [2], 6 h in the data set with Staphylococcus aureus [3] and greater than 10.7 h in the data set on Streptococcus agalactiae. In data set [4], the half-life is greater than 7 h.

The record behind these values is ChEMBL document CHEMBL1629663, “Postantibiotic effects of telavancin against 16 gram-positive organisms” (Antimicrob Agents Chemother, 2009).
